Data on eleven compounds can be found in ChEMBL document CHEMBL3751726, “A stepwise dechlorination/cross-coupling strategy to diversify the vancomycin 'in-chloride'” (2016).

Holding throughout (type): functional
In assay [1] the test system is Enterococcus faecalis. The assay is described as follows: Antimicrobial activity against vancomycin-resistant Enterococcus faecalis MMX 202 expressing VanB after 18 to 20 hrs by microdilution method. For orientation: In broth dilution the organism is exposed to a series of concentrations in liquid medium.
Assay [2] concerns Staphylococcus aureus. The assay is described as follows: Antimicrobial activity against methicillin-susceptible Staphylococcus aureus ATCC 29213 after 18 to 20 hrs by microdilution method. In outline:
(§1)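 Standard microtiter plate-based broth microdilution assay. The top concentration tested was 64 µg/mL, so inhibition that was not reached is reported as >64 µg/mL. The strains are methicillin-susceptible S. aureus ATCC 29213 and vancomycin-susceptible E. faecalis MMX 101.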

Assay [3] concerns Enterococcus faecalis. The experiment in a line: Antimicrobial activity against vancomycin-resistant Enterococcus faecalis MMX 486 expressing VanA after 18 to 20 hrs by microdilution method.
Assay [4] concerns Enterococcus faecalis. The experiment in a line: Antimicrobial activity against vancomycin-susceptible Enterococcus faecalis MMX 101 after 18 to 20 hrs by microdilution method. The gist of the method: as §1
For assay [5], the system named is Staphylococcus aureus. The assay is described as follows: Antimicrobial activity against methicillin-resistant Staphylococcus aureus MMX 2002 after 18 to 20 hrs by microdilution method.

≈ marks a conversion by molar mass, not a printed value.

Regarding `CN[C@@H](CC(C)C)C(=O)N[C@@H]1C(=O)N[C@H](CC(N)=O)C(=O)N[C@@H]2C(=O)N[C@@H]3C(=O)N[C@@H](C(=O)N[C@H](C(=O)O)c4cc(O)cc(O)c4-c4cc3ccc4O)[C@@H](O)c3ccc(c(-c4cccc(CN)c4)c3)Oc3cc2cc(c3O[C@@H]2O[C@H](CO)[C@@H](O)[C@H](O)[C@H]2O[C@H]2C[C@](C)(N)[C@H](O)[C@H](C)O2)Oc2ccc(cc2)[C@@H]1O`, the MIC in the assay on Enterococcus faecalis [1], with Staphylococcus aureus [2], against Enterococcus faecalis [3], in the assay with Enterococcus faecalis [4] and against Staphylococcus aureus [5] was over 64 µg/mL each time.
With `CN[C@@H](CC(C)C)C(=O)N[C@@H]1C(=O)N[C@H](CC(N)=O)C(=O)N[C@@H]2C(=O)N[C@@H]3C(=O)N[C@@H](C(=O)N[C@H](C(=O)O)c4cc(O)cc(O)c4-c4cc3ccc4O)[C@@H](O)c3ccc(c(-c4ccoc4)c3)Oc3cc2cc(c3O[C@H]2O[C@@H](CO)[C@H](O)[C@@H](O)[C@@H]2O[C@H]2C[C@](C)(N)[C@H](O)[C@H](C)O2)Oc2ccc(cc2)[C@@H]1O`, the MIC in the assay with Enterococcus faecalis [1] is over 64 µg/mL; against Staphylococcus aureus [2], 64 µg/mL (≈ 44.2 µM); against Enterococcus faecalis [3] it was over 64 µg/mL; with Enterococcus faecalis [4] it was over 64 µg/mL; in the assay with Staphylococcus aureus [5], 64 µg/mL (≈ 44.2 µM).
Turning to `CN[C@H](CC(C)C)C(=O)N[C@H]1C(=O)N[C@@H](CC(N)=O)C(=O)N[C@H]2C(=O)N[C@H]3C(=O)N[C@H](C(=O)N[C@H](C(=O)O)c4cc(O)cc(O)c4-c4cc3ccc4O)[C@H](O)c3ccc(c(Cl)c3)Oc3cc2cc(c3O[C@@H]2O[C@H](CO)[C@@H](O)[C@H](O)[C@H]2O[C@H]2C[C@](C)(N)[C@H](O)[C@H](C)O2)Oc2ccc(cc2Cl)[C@H]1O` [VANCOMYCIN], the values for the MIC in the assay with Enterococcus faecalis [1], against Enterococcus faecalis [3] and against Enterococcus faecalis [4] were 8 µg/mL (≈ 5.52 µM), over 64 µg/mL and 2 µg/mL (≈ 1.38 µM), respectively.
For `CN[C@@H](CC(C)C)C(=O)N[C@@H]1C(=O)N[C@H](CC(N)=O)C(=O)N[C@@H]2C(=O)N[C@@H]3C(=O)N[C@@H](C(=O)N[C@H](C(=O)O)c4cc(O)cc(O)c4-c4cc3ccc4O)[C@@H](O)c3ccc(c(-c4ccc5[nH]ccc5c4)c3)Oc3cc2cc(c3O[C@@H]2O[C@H](CO)[C@@H](O)[C@H](O)[C@H]2O[C@H]2C[C@](C)(N)[C@H](O)[C@H](C)O2)Oc2ccc(cc2)[C@@H]1O`, the MIC in the assay with Enterococcus faecalis [1], in the assay on Staphylococcus aureus [2], in the assay on Enterococcus faecalis [3], against Enterococcus faecalis [4] and with Staphylococcus aureus [5] was over 64 µg/mL in each case.
`CN[C@@H](CC(C)C)C(=O)N[C@@H]1C(=O)N[C@H](CC(N)=O)C(=O)N[C@@H]2C(=O)N[C@@H]3C(=O)N[C@@H](C(=O)N[C@H](C(=O)O)c4cc(O)cc(O)c4-c4cc3ccc4O)[C@@H](O)c3ccc(cc3)Oc3cc2cc(c3O[C@@H]2O[C@H](CO)[C@@H](O)[C@H](O)[C@H]2O[C@H]2C[C@](C)(N)[C@H](O)[C@H](C)O2)Oc2ccc(cc2)[C@@H]1O`: the minimum inhibitory concentration (MIC) in the assay with Enterococcus faecalis [1] was over 64 µg/mL; against Staphylococcus aureus [2], 8 µg/mL (≈ 5.8 µM); with Enterococcus faecalis [3] it was over 64 µg/mL; in the assay with Enterococcus faecalis [4], 32 µg/mL (≈ 23.2 µM); in the assay with Staphylococcus aureus [5], 8 µg/mL (≈ 5.8 µM).
`CC(=O)NC[C@H]1CN(c2ccc(N3CCOCC3)c(F)c2)C(=O)O1` [LINEZOLID]: it took 1 µg/mL (≈ 2.96 µM) to inhibit growth in the assay with Staphylococcus aureus [5] (MIC).
As to `CN[C@@H](CC(C)C)C(=O)N[C@@H]1C(=O)N[C@H](CC(N)=O)C(=O)N[C@@H]2C(=O)N[C@@H]3C(=O)N[C@@H](C(=O)N[C@H](C(=O)O)c4cc(O)cc(O)c4-c4cc3ccc4O)[C@@H](O)c3ccc(c(-c4cccc(C(N)=O)c4)c3)Oc3cc2cc(c3O[C@@H]2O[C@H](CO)[C@@H](O)[C@H](O)[C@H]2O[C@H]2C[C@](C)(N)[C@H](O)[C@H](C)O2)Oc2ccc(cc2)[C@@H]1O`, the MIC against Enterococcus faecalis [1], with Staphylococcus aureus [2], with Enterococcus faecalis [3], in the assay with Enterococcus faecalis [4] and in the assay on Staphylococcus aureus [5] was over 64 µg/mL each time.
Turning to `CN[C@@H](CC(C)C)C(=O)N[C@@H]1C(=O)N[C@H](CC(N)=O)C(=O)N[C@@H]2C(=O)N[C@@H]3C(=O)N[C@@H](C(=O)N[C@H](C(=O)O)c4cc(O)cc(O)c4-c4cc3ccc4O)[C@@H](O)c3ccc(c(-c4cccc(F)c4)c3)Oc3cc2cc(c3O[C@@H]2O[C@H](CO)[C@@H](O)[C@H](O)[C@H]2O[C@H]2C[C@](C)(N)[C@H](O)[C@H](C)O2)Oc2ccc(cc2)[C@@H]1O`, the minimal inhibitory concentration (MIC) in the assay on Enterococcus faecalis [1], against Staphylococcus aureus [2], against Enterococcus faecalis [3], against Enterococcus faecalis [4] and against Staphylococcus aureus [5] was over 64 µg/mL throughout.
In the case of `CCCCCC/C=C/c1cc2ccc1Oc1cc3cc(c1O[C@@H]1O[C@H](CO)[C@@H](O)[C@H](O)[C@H]1O[C@H]1C[C@](C)(N)[C@H](O)[C@H](C)O1)Oc1ccc(cc1)[C@H](O)[C@H](NC(=O)[C@@H](CC(C)C)NC)C(=O)N[C@H](CC(N)=O)C(=O)N[C@@H]3C(=O)N[C@@H]1C(=O)N[C@@H](C(=O)N[C@H](C(=O)O)c3cc(O)cc(O)c3-c3cc1ccc3O)[C@H]2O`, the MIC in the assay on Enterococcus faecalis [1], in the assay on Staphylococcus aureus [2], with Enterococcus faecalis [3], against Enterococcus faecalis [4] and in the assay on Staphylococcus aureus [5] was over 64 µg/mL in each case.
Take `CN[C@@H](CC(C)C)C(=O)N[C@@H]1C(=O)N[C@H](CC(N)=O)C(=O)N[C@@H]2C(=O)N[C@@H]3C(=O)N[C@@H](C(=O)N[C@H](C(=O)O)c4cc(O)cc(O)c4-c4cc3ccc4O)[C@@H](O)c3ccc(c(Cl)c3)Oc3cc2cc(c3O[C@H]2O[C@@H](CO)[C@H](O)[C@@H](O)[C@@H]2O[C@@H]2C[C@@](C)(N)[C@@H](O)[C@@H](C)O2)Oc2ccc(cc2)[C@@H]1O`: the MIC against Enterococcus faecalis [1] was 64 µg/mL (≈ 45.2 µM); in the assay with Staphylococcus aureus [2], 4 µg/mL (≈ 2.83 µM); against Enterococcus faecalis [3], over 64 µg/mL; with Enterococcus faecalis [4], 8 µg/mL (≈ 5.65 µM); against Staphylococcus aureus [5], 4 µg/mL (≈ 2.83 µM).
For `CN[C@@H](CC(C)C)C(=O)N[C@@H]1C(=O)N[C@H](CC(N)=O)C(=O)N[C@@H]2C(=O)N[C@@H]3C(=O)N[C@@H](C(=O)N[C@H](C(=O)O)c4cc(O)cc(O)c4-c4cc3ccc4O)[C@@H](O)c3ccc(c(-c4ccc(-c5ccccc5)cc4)c3)Oc3cc2cc(c3O[C@@H]2O[C@H](CO)[C@@H](O)[C@H](O)[C@H]2O[C@H]2C[C@](C)(N)[C@H](O)[C@H](C)O2)Oc2ccc(cc2)[C@@H]1O`, the MIC against Enterococcus faecalis [1], with Staphylococcus aureus [2], against Enterococcus faecalis [3], in the assay with Enterococcus faecalis [4] and against Staphylococcus aureus [5] was over 64 µg/mL each time.

The MIC is the smallest concentration in the dilution series that meets the test's criterion for growth inhibition.
